Results taken from ChEMBL document CHEMBL4725282, “Discovery of a Conformationally Constrained Oxazolidinone with Improved Safety and Efficacy Profiles for the Treatment of Multidrug-Resistant Tuberculosis” (J Med Chem, 2020).
In brackets after ≈: the same amount, converted by molar mass. Activity calls are given as the source filed them. The rule behind the calls is not given here.

Legend:
[1] = tested on: Mycobacterium tuberculosis; experiment: Antitubercular activity against Mycobacterium tuberculosis H37Rv incubated for 7 days by microplate alamar blue assay; format: functional; conditions: Mycobacterium tuberculosis, H37Rv, 168 h, time 7 day; read-out: MIC
Summary of the method: (§1)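 MIC determined by microplate alamar blue assay (MABA) following a published protocol.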

Vero = experiment: Cytotoxicity against African green monkey Vero cells assessed as reduction in cell viability measured after 48 hrs by MTT assay; format: cell-based; conditions: Chlorocebus sabaeus
Summary of the method: (§2)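 Cytotoxicity on Vero or HepG2 cells by MTT assay, run as previously reported.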

[2] = Stability in CD-1 mouse liver microsome at 1 uM measured after 30 mins in absence of NADPH by LC-MS/MS analysis; format: ADME; conditions: microsomes, 0.5 h
Summary of the method: (§3)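 Liver microsomes (male CD-1 mouse or pooled human), 1 mg/mL protein, compound 1 µM, 37°C with shaking. Started with 1 mM NADPH or run without cofactor. Quenched with ice-cold ACN/MeOH containing internal standard. Parent quantified by LC-MS/MS; 30 min concentration normalised to time zero.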

HepG2 = experiment: Cytotoxicity against human HepG2 cells assessed as reduction in cell viability measured after 48 hrs by MTT assay; format: cell-based; conditions: HepG2, 48 h; summary of the method: as §2
[3] = target: T1, Amine oxidase [flavin-containing] A (Homo sapiens, UniProt P21397); experiment: Inhibition of recombinant human MAOA expressed in baculovirus infected insect cells using kynuramine as substrate measured after 20 mins by LC-MS/MS analysis
T1 sequence (P21397 whole entry): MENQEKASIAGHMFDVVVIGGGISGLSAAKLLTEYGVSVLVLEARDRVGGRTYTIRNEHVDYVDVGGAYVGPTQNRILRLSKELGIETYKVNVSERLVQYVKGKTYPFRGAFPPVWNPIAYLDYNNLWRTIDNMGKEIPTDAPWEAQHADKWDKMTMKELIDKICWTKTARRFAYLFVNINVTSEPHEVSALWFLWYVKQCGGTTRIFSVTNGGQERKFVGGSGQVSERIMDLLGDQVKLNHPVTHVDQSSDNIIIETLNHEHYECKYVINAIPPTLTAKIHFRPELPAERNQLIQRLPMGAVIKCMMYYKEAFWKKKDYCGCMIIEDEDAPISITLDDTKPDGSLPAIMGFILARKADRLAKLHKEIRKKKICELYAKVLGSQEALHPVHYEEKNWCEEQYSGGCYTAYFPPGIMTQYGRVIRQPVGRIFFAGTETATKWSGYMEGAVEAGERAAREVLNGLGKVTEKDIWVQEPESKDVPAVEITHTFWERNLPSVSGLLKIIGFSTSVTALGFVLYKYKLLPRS
Summary of the method: (§4)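 Recombinant human MAO-A or MAO-B (50 μg/mL) in 100 mM potassium phosphate pH 7.4 with 5 mM MgCl2. Kynuramine substrate at 50 μM (MAO-A) or 25 μM (MAO-B). […] 4-Hydroxyquinoline formation measured by LC-MS/MS versus vehicle; IC50 derived.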

[4] = tested on: Mycobacterium tuberculosis; experiment: Antitubercular activity against Mycobacterium tuberculosis isolate 12525 incubated for 7 days by microplate alamar blue assay; format: functional; conditions: isolate 12525, 168 h, time 7 day; summary of the method: as §1
[5] = Stability in CD-1 mouse liver microsome assessed as parent compound remaining at 1 uM measured after 30 mins in presence of NADPH by LC-MS/MS analysis; format: ADME; conditions: liver microsomes, read-out: Stabilty; summary of the method: as §3
[6] = Inhibition of mitochondrial protein synthesis in rat H9c2 cells measured after 5 days by ELISA; format: cell-based; conditions: H9c2, 120 h
Summary of the method: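 H9C2 cells in DMEM with 10% FBS, seeded 1500/well. After 18 h, compound added at final 0.03–200 μM (3-fold series), then 5 days at 37 °C, 5% CO2; 0.5% DMSO negative control. MPS inhibition read by MitoBiogenesis In-Cell ELISA; IC50 calculated.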

[7] = target: T2, Amine oxidase [flavin-containing] B (Homo sapiens, UniProt P27338); experiment: Inhibition of recombinant human MAOB expressed in baculovirus infected insect cells using kynuramine as substrate measured after 20 mins by LC-MS/MS analysis; summary of the method: as §4
T2 sequence (P27338 whole entry): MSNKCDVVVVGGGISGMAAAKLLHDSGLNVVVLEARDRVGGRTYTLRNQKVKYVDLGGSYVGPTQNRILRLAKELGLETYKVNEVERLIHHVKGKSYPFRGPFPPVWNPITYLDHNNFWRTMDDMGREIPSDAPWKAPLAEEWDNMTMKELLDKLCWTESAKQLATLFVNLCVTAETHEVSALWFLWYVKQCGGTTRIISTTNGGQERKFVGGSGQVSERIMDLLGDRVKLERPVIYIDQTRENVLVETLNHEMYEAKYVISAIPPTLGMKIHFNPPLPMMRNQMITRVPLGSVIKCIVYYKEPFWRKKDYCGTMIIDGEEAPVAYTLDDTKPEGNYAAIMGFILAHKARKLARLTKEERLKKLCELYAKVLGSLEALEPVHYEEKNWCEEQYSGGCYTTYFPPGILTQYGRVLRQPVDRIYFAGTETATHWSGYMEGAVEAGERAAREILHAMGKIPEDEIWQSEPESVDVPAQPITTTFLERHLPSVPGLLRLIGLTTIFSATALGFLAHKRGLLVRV

[8] = tested on: Mycobacterium tuberculosis; experiment: (§5) Antitubercular activity against Mycobacterium tuberculosis H37Rv infected in Balb/c mouse assessed as reduction in lung bacterial burden at 25 to 100 mg/kg/day, po administered via gavage 5 times per week for 3 weeks starting from 10 days post-infection and measured 24 hrs post last dose; format: functional, organism-based; conditions: dose mg/kg/day 25-100, time 22.0 day
Summary of the method: (§6)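 Female SPF BALB/c mice, 6 per group, aerosol-infected with M. tuberculosis H37Rv to deposit 50-100 bacilli per lung. Compound suspended in 0.5% CMC, given by oral gavage from day 10 post-infection, 5 times per week for 3 weeks; controls got 0.5% CMC. Lungs harvested the day after the last dose, homogenised, diluted in HBSS, plated on 7H11 agar in duplicate, incubated 3 weeks at 37 °C. Result expressed as mean log10 CFU; t-test versus control.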

[9] = tested on: Mycobacterium tuberculosis; experiment: as §5, with “as” for “as reduction in”, “burden by measuring colony forming unit” for “burden”, “25” for “25 to 100”, “dose (reference value: 7.102 +/- 0.152 log10CFU)” for “dose”; format: functional; conditions: time 22 day; summary of the method: as §6
[10] = Toxicity in Mycobacterium tuberculosis H37Rv infected Balb/c mouse assessed as change in body weight at 25 mg/kg/day, po administered via gavage 5 times per week for 3 weeks starting from 10 days post-infection (reference value: 21.29 +/- 0.84 g); format: organism-based; conditions: in vivo, 504 h, time 21 day
[11] = Toxicity in Mycobacterium tuberculosis H37Rv infected Balb/c mouse assessed as change in body weight at 100 mg/kg/day, po administered via gavage 5 times per week for 3 weeks starting from 10 days post-infection (reference value: 21.29 +/- 0.84 g); format: organism-based; conditions: in vivo, 504 h, time 21 day
[12] = tested on: Mycobacterium tuberculosis; experiment: as §5, with “as” for “as reduction in”, “burden by measuring colony forming unit” for “burden”, “at” for “at 25 to”, “dose (reference value: 7.102 +/- 0.152 log10CFU)” for “dose”; format: functional; conditions: time 22 day; summary of the method: as §6
[13] = tested on: Mycobacterium tuberculosis; experiment: Antitubercular activity against Mycobacterium tuberculosis H37Rv infected in Balb/c mouse assessed as reduction in lung bacterial burden at 50 to 100 mg/kg/day, po administered via gavage 5 times per week for 3 weeks starting from 10 days post-infection and measured 24 hrs post last dose; format: functional, organism-based; conditions: dose mg/kg/day 50-100, time 22.0 day; summary of the method: as §6

| Compound | MIC [1] [µg/mL] | IC50 (Vero) [µg/mL] | Stabilty [2] | IC50 (HepG2) [µg/mL] | IC50 [3] [µM] | MIC [4] [µg/mL] | remaining at 0.5 h, 1 µM [5] [%] | IC50 [6] [µM] | IC50 [7] [µM] | Activity [8] | Activity [9] [log10CFU] | Activity [10] [g] | Activity [11] [g] | Activity [12] [log10CFU] | Activity [13] |
| --- | --- | --- | --- | --- | --- | --- | --- | --- | --- | --- | --- | --- | --- | --- | --- |
| CC(=O)NC[C@H]1CN(c2ccc(N3CCSCC3)c(F)c2)C(=O)O1 [SUTEZOLID] | 0.1 (≈ 0.283 µM) | > 64 | Stable | > 64 | 13 | 0.06 (≈ 0.17 µM) | 54.8 | 8.17 | 0.7 | – | – | – | – | – | – |
| CC(=O)NC[C@@H]1OC(=O)N2c3cc(F)c(N4CCSCC4)cc3OC[C@@H]12 | – | – | – | – | – | – | – | – | – | Active | – | – | – | – | – |
| NNC(=O)c1ccncc1 [ISONIAZID] | 0.03 (≈ 0.219 µM) | – | – | – | – | > 10 | – | – | – | – | 1.929 | 21.3 | – | – | – |
| CC(=O)NC[C@H]1CN(c2ccc(N3CCOCC3)c(F)c2)C(=O)O1 [LINEZOLID] | 0.32 (≈ 0.949 µM) | – | Stable | – | – | 0.23 (≈ 0.682 µM) | 111 | 7.98 | – | – | – | – | 20.83 | 4.136 | Active |
